Measured values as given in ChEMBL document CHEMBL4304756, “Second-Generation Tryptamine Derivatives Potently Sensitize Colistin Resistant Bacteria to Colistin” (ACS Med Chem Lett, 2019).
Activity calls are given as the source filed them. The calls are words filed in the database; no cut-off is given here.

What was measured:
[1] = system: Escherichia coli; assay: Potentiation of colistin-induced antibacterial activity against Escherichia coli YD626 assessed as colistin MIC at 50 uM incubated for 16 hrs by broth microdilution method (reference value: 1 ug/ml); type: functional; conditions: YD626, 16 h
[2] = system: Escherichia coli; assay: Potentiation of colistin-induced antibacterial activity against Escherichia coli YD626 harbouring mcr-1 gene assessed as colistin MIC at 50 uM incubated for 16 hrs by broth microdilution method (reference value: 8 ug/ml); type: functional; conditions: YD626, 16 h
[3] = system: Klebsiella pneumoniae; assay: Potentiation of colistin-induced antibacterial activity against Klebsiella pneumoniae 2210291 assessed as colistin MIC at 50 uM incubated for 16 hrs by broth microdilution method (reference value: 1 ug/ml); type: functional; conditions: Klebsiella pneumoniae, 2210291, 16 h
[4] = system: Klebsiella pneumoniae; assay: Potentiation of colistin-induced antibacterial activity against Klebsiella pneumoniae 2210291 harbouring mcr-1 gene assessed as colistin MIC at 50 uM incubated for 16 hrs by broth microdilution method (reference value: 16 ug/ml); type: functional; conditions: Klebsiella pneumoniae, 2210291, 16 h
[5] = system: Acinetobacter baumannii; assay: Potentiation of colistin-induced antibacterial activity against Acinetobacter baumannii 17978 assessed as colistin MIC at 50 uM incubated for 16 hrs by broth microdilution method (reference value: 2 ug/ml); type: functional; conditions: Acinetobacter baumannii, 17978, 16 h
[6] = system: Acinetobacter baumannii; assay: Potentiation of colistin-induced antibacterial activity against Acinetobacter baumannii 17978 harbouring mcr-1 gene assessed as colistin MIC at 50 uM incubated for 16 hrs by broth microdilution method (reference value: 16 ug/ml); type: functional; conditions: Acinetobacter baumannii, 17978, 16 h
[7] = system: Escherichia coli; assay: Potentiation of colistin-induced antibacterial activity against Escherichia coli YD626 harbouring mcr-1 gene assessed as reduction in colistin MIC at 15 uM incubated for 16 hrs by broth microdilution method; type: functional, organism-based
In short: (§1)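 For the dose-response, colistin MIC was measured against mcr-1 plasmid-bearing E. coli, K. pneumoniae and A. baumannii while the adjuvant concentration was lowered stepwise (30, 15 μM, down to 5 μM). The aim was to find where the MIC rose above the 2 μg/mL CLSI susceptibility breakpoint.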

[8] = Cytotoxicity against mouse 4T1 cells assessed as reduction in cell viability incubated for 18 hrs by MTT assay; type: cell-based
In short: (§2)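 4T1 mouse mammary tumor cells exposed to compound for 18 h, alone or together with colistin at 1 μg/mL. Medium then aspirated and replaced with 0.5 mg/mL MTT in culture medium for colorimetric viability read-out. CT50 taken as the concentration giving 50% cell viability.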

[9] = Cytotoxicity against mouse 4T1 cells assessed as reduction in cell viability in presence of 1 ug/ml colistin incubated for 18 hrs by MTT assay; type: cell-based; in short: as §2
[10] = system: Klebsiella pneumoniae; assay: Potentiation of colistin-induced antibacterial activity against Klebsiella pneumoniae 2210291 harbouring mcr-1 gene assessed as reduction in colistin MIC at 15 uM incubated for 16 hrs by broth microdilution method; type: functional, organism-based; in short: as §1
[11] = system: Acinetobacter baumannii; assay: Potentiation of colistin-induced antibacterial activity against Acinetobacter baumannii 17978 harbouring mcr-1 gene assessed as reduction in colistin MIC at 15 uM incubated for 16 hrs by broth microdilution method; type: functional, organism-based; in short: as §1
[12] = system: Klebsiella pneumoniae; assay: Potentiation of colistin-induced antibacterial activity against Klebsiella pneumoniae B9 assessed as reduction in colistin MIC at 20 uM incubated for 16 hrs by broth microdilution method (reference value: 512 ug/ml); type: functional; conditions: B9, 16 h
[13] = system: Klebsiella pneumoniae; assay: Potentiation of colistin-induced antibacterial activity against Klebsiella pneumoniae B9 assessed as reduction in colistin MIC at 15 uM incubated for 16 hrs by broth microdilution method (reference value: 512 ug/ml); type: functional; conditions: B9, 16 h
[14] = system: Klebsiella pneumoniae; assay: Potentiation of colistin-induced antibacterial activity against Klebsiella pneumoniae B9 assessed as reduction in colistin MIC at 10 uM incubated for 16 hrs by broth microdilution method (reference value: 512 ug/ml); type: functional; conditions: B9, 16 h
In short: (§3)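 Colistin MIC was measured against chromosomally colistin-resistant strains (K. pneumoniae B9, C3; A. baumannii 4106, among four strains) with adjuvant at fixed levels from 20 μM down to 7.5 μM. Fold reduction was reported against colistin alone, with the CLSI breakpoint taken as ≤2 μg/mL.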

[15] = system: Klebsiella pneumoniae; assay: Potentiation of colistin-induced antibacterial activity against Klebsiella pneumoniae B9 assessed as reduction in colistin MIC at 7.5 uM incubated for 16 hrs by broth microdilution method (reference value: 512 ug/ml); type: functional; conditions: B9, 16 h
[16] = system: Klebsiella pneumoniae; assay: Potentiation of colistin-induced antibacterial activity against Klebsiella pneumoniae B9 assessed as reduction in colistin MIC at 5 uM incubated for 16 hrs by broth microdilution method (reference value: 512 ug/ml); type: functional; conditions: B9, 16 h
[17] = system: Klebsiella pneumoniae; assay: Potentiation of colistin-induced antibacterial activity against Klebsiella pneumoniae C3 assessed as reduction in colistin MIC at 20 uM incubated for 16 hrs by broth microdilution method (reference value: 512 ug/ml); type: functional; conditions: C3, 16 h; in short: as §3
[18] = system: Klebsiella pneumoniae; assay: Potentiation of colistin-induced antibacterial activity against Klebsiella pneumoniae C3 assessed as reduction in colistin MIC at 15 uM incubated for 16 hrs by broth microdilution method (reference value: 512 ug/ml); type: functional; conditions: C3, 16 h
[19] = system: Klebsiella pneumoniae; assay: Potentiation of colistin-induced antibacterial activity against Klebsiella pneumoniae C3 assessed as reduction in colistin MIC at 10 uM incubated for 16 hrs by broth microdilution method (reference value: 512 ug/ml); type: functional; conditions: C3, 16 h
[20] = system: Acinetobacter baumannii; assay: Potentiation of colistin-induced antibacterial activity against Acinetobacter baumannii 3941 assessed as reduction in colistin MIC at 20 uM incubated for 16 hrs by broth microdilution method (reference value: 512 ug/ml); type: functional; conditions: Acinetobacter baumannii, 3941, 16 h
[21] = system: Acinetobacter baumannii; assay: Potentiation of colistin-induced antibacterial activity against Acinetobacter baumannii 3941 assessed as reduction in colistin MIC at 15 uM incubated for 16 hrs by broth microdilution method (reference value: 512 ug/ml); type: functional; conditions: Acinetobacter baumannii, 3941, 16 h
[22] = system: Acinetobacter baumannii; assay: Potentiation of colistin-induced antibacterial activity against Acinetobacter baumannii 3941 assessed as reduction in colistin MIC at 10 uM incubated for 16 hrs by broth microdilution method (reference value: 512 ug/ml); type: functional; conditions: Acinetobacter baumannii, 3941, 16 h
[23] = system: Acinetobacter baumannii; assay: Potentiation of colistin-induced antibacterial activity against Acinetobacter baumannii 4106 assessed as reduction in colistin MIC at 20 uM incubated for 16 hrs by broth microdilution method (reference value: 1024 ug/ml); type: functional; conditions: Acinetobacter baumannii, 4106, 16 h
[24] = system: Acinetobacter baumannii; assay: Potentiation of colistin-induced antibacterial activity against Acinetobacter baumannii 4106 assessed as reduction in colistin MIC at 15 uM incubated for 16 hrs by broth microdilution method (reference value: 1024 ug/ml); type: functional; conditions: Acinetobacter baumannii, 4106, 16 h
[25] = system: Acinetobacter baumannii; assay: Potentiation of colistin-induced antibacterial activity against Acinetobacter baumannii 4106 assessed as reduction in colistin MIC at 10 uM incubated for 16 hrs by broth microdilution method (reference value: 1024 ug/ml); type: functional; conditions: Acinetobacter baumannii, 4106, 16 h
[26] = Hemolytic activity in sheep RBC at 200 uM incubated for 1 hr by UV spectrophotometry; type: ADME, cell-based, Ovis aries, Erythrocyte; conditions: sheep red blood cells (erythrocytes), read-out: Activity
In short: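 Red blood cells exposed to compound at 200 μM, with percent cell lysis recorded.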

[27] = system: Acinetobacter baumannii; assay: Antivirulence activity in Acinetobacter baumannii 4106 infected Galleria mellonella larvae model assessed as survival rate at 100 mg/kg measured at 24 hrs interval over 4 days; type: functional
In short: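 A. baumannii 4106 was given to Galleria mellonella larvae at 6 × 10^5 CFU, the lethal inoculum found by dose escalation. Larvae were treated with colistin 50 mg/kg, adjuvant 50 mg/kg, colistin plus adjuvant (50 mg/kg each), or tigecycline 100 mg/kg as positive control. Survival was scored out to day 4.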

[28] = system: Escherichia coli; assay: Potentiation of colistin-induced antibacterial activity against Escherichia coli YD626 harbouring mcr-1 gene assessed as reduction in colistin MIC at 15 uM incubated for 16 hrs by broth microdilution method (reference value: 8 ug/ml); type: functional; conditions: YD626, 16 h; in short: as §1
[29] = system: Klebsiella pneumoniae; assay: Potentiation of colistin-induced antibacterial activity against Klebsiella pneumoniae 2210291 harbouring mcr-1 gene assessed as reduction in colistin MIC at 15 uM incubated for 16 hrs by broth microdilution method (reference value: 16 ug/ml); type: functional; conditions: Klebsiella pneumoniae, 2210291, 16 h; in short: as §1
[30] = system: Acinetobacter baumannii; assay: Potentiation of colistin-induced antibacterial activity against Acinetobacter baumannii 17978 harbouring mcr-1 gene assessed as reduction in colistin MIC at 15 uM incubated for 16 hrs by broth microdilution method (reference value: 16 ug/ml); type: functional; conditions: Acinetobacter baumannii, 17978, 16 h; in short: as §1

Compound | MIC [1] [µg/mL] | MIC [2] [µg/mL] | MIC [3] [µg/mL] | MIC [4] [µg/mL] | MIC [5] [µg/mL] | MIC [6] [µg/mL] | Activity [7] | CC50 at 18 h [8] [µM] | CC50 at 18 h [9] [µM] | Activity [10] | Activity [11] | MIC [12] [µg/mL] | MIC [13] [µg/mL] | MIC [14] [µg/mL] | MIC [15] [µg/mL] | MIC [16] [µg/mL] | MIC [17] [µg/mL] | MIC [18] [µg/mL] | MIC [19] [µg/mL] | MIC [20] [µg/mL] | other results
O=C(NCCc1c[nH]c2ccccc12)Nc1cc(C(F)(F)F)cc(C(F)(F)F)c1 | 0.0313 | 1 | 0.25 | 1 | 0.125 | 0.5 | Active | 60.5 | 61.8 | Active | Active | – | – | – | – | – | – | – | – | – | –
O=C(NCCc1c[nH]c2ccccc12)Nc1cc(Br)cc(Br)c1 | 0.25 | 2 | 0.5 | 1 | 0.5 | 1 | Active | 86.2 | 64.2 | Active | Active | ≤ 0.25 | 0.5 | 1 | 4 | 32 | 2 | 4 | 8 | 8 | MIC [21]: 8 µg/mL; MIC [22]: 16 µg/mL; MIC [23]: 4 µg/mL; MIC [24]: 4 µg/mL; MIC [25]: 8 µg/mL
CCCCc1ccc(NC(=O)NCCc2c[nH]c3ccc(Br)cc23)cc1 | 1 | 8 | 0.5 | 16 | 2 | 16 | – | – | – | – | – | – | – | – | – | – | – | – | – | – | hemolysis at 1 h, 200 µM [26]: < 2.5%
CN(C)c1cc(NC(=O)CNC(C)(C)C)c(O)c2c1C[C@H]1C[C@H]3[C@H](N(C)C)C(O)=C(C(N)=O)C(=O)[C@@]3(O)C(O)=C1C2=O [TIGECYCLINE] | – | – | – | – | – | – | – | – | – | – | – | – | – | – | – | – | – | – | – | – | Activity [27]: 20%
O=C(NCCc1c[nH]c2ccc(Br)cc12)Nc1ccc(Cl)c(Cl)c1 | 0.25 | 0.5 | 0.5 | 0.5 | 0.5 | 1 | – | – | – | – | – | ≤ 0.25 | 0.5 | 1 | 2 | 8 | 1 | 2 | 4 | 2 | MIC [28]: 1 µg/mL; MIC [21]: 4 µg/mL; MIC [22]: 8 µg/mL; MIC [23]: 2 µg/mL; MIC [24]: 2 µg/mL; MIC [25]: 4 µg/mL; MIC [29]: 1 µg/mL; MIC [30]: 1 µg/mL
